Source: PubChem (several laboratories)
KCNQ1 pot = human KCNQ1 channel potentiation or activation. B-score at 10 µM. CHO-K1 KCNQ1, thallium flux FluxOR fluorescence; stronger effect = higher value. 310,000 tested, 0.35% active. P51787;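 active means fluorescence ratio B-score, a plate-corrected score, at least three library SD, with initial intensity B-score within 5 SD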
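Doses: Single concentration per compound, DMSO matched to controls | Test system: KCNQ1-transfected CHO-K1 cells | Timing: 90 min dye loading and 20 min compound exposure, both at room temperature | Measured by: Kinetic FluxOR thallium fluorescence, 10-s 1-Hz baseline, 110-s post-stimulus read | Medium: Assay buffer with matched DMSO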
KCNQ1 inh = blocks the human KCNQ1 potassium channel. P51787. CHO-K1 KCNQ1, FluxOR thallium flux fluorescence; stronger effect = higher value. B-score at 10 µM. 310,000 tested, 1.3% active. AID 2642;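 active means compounds whose thallium flux B-score, printed positive for inhibition, exceeds three library SD while starting fluorescence stays within three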;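 further: channel opened by potassium depolarization with thallium stimulus after 20 min compound exposure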
KCC2 mod = modulators of human KCC2 chloride dependent transport. KCC2 cells, thallium flux FluoZin-2 fluorescence. B-score of Tl+ flux slope (higher = more flux/activation; lower = inhibition) at 10 µM. 190,000 tested, 2.2% active. AID 1456;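 active means thallium flux slope and its plate-corrected score both differing from the plate sample mean at a set confidence after two filtering rounds, in either direction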;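 further: slope of fluorescence scaled to starting intensity during 10 to 20 s after thallium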
hERG rescue = compounds protecting human hERG from proarrhythmic drug block. activation (rescue from dofetilide block), less the hit threshold, % at 10 µM. 310,000 tested, 0.51% active. CHO-hERG, FluxOR thallium flux, dofetilide IC70 present. Q12809. AID 1511;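 active means activation above the mean of controls blocked by dofetilide plus 5 SD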;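 further: thallium influx through hERG after potassium depolarization seen as dye fluorescence rise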
KCNK3 block = human KCNK3 channel inhibition, primary screen; O14649; CHO-KCNK3 thallium flux, FluxOR fluorescence; stronger effect = lower value; B-score at 10 µM; 340,000 tested, 0.84% active; AID 602410;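 active means B-score under library mean minus 4 SD, starting fluorescence ratio at most library mean plus 5 SD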;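 further: more negative B-score means stronger inhibition of thallium flux through KCNK3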
KCNK9 block = blocks the human KCNK9 two-pore domain potassium channel. 310,000 tested, 1.2% active. B-score at 10 µM. HEK293 KCNK9, FluxOR thallium flux fluorescence; stronger effect = lower value. Q9NPC2;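 active means ratio B-score over 3 SD below the library mean, with starting fluorescence within 5 SD of its mean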;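 further: negative B-score means less thallium flux so channel inhibition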
KCNK9 block conf = confirmation of human KCNK9 potassium channel inhibitors; shares compounds with KCNK9 block; 4,900 tested, 43% active; HEK293 KCNK9 cells, FluxOR thallium flux fluorescence; inhibition, % at 10 µM; AID 492992;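 active means thallium signal inhibited by more than 5 SD of the compound-free buffer control wells, on both duplicate plates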;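 further: 0% = assay buffer control wells without compound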
Kir2-1 spec = mouse Kir2.1 off-target activity of KCNK9 modulators. shares compounds with KCNK9 block. Kir2.1 cells, FluxOR thallium flux fluorescence. inhibition, % at 10 µM. 4,900 tested, 4% active;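 active means thallium signal drop more than 5 SD beyond the mean of the no-compound control wells, seen in both duplicate plates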;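 further: signal is fluorescence rise after thallium addition divided by baseline fluorescence; plate controls were assay buffer only for no effect and full block by chlorpromazine control for full effect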
Target sequence (P35561 whole entry, looked up): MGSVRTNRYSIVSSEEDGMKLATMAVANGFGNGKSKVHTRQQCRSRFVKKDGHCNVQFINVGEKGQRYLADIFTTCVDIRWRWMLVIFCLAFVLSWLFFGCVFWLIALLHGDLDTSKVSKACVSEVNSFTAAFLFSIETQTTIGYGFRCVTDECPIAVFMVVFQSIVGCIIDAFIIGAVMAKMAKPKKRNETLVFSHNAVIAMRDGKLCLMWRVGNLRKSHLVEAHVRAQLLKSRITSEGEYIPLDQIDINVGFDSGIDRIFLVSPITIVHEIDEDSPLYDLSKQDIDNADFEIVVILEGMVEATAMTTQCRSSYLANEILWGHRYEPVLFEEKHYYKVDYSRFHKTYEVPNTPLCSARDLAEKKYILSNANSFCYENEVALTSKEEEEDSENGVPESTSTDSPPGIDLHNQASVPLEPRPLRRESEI
KCNK9 uninduced = non-induced cell nonspecific activity of KCNK9 modulators. shares compounds with KCNK9 block. non-induced KCNK9-HEK293, FluxOR thallium flux. inhibition, % at 10 µM. 4,900 tested, 40% active. AID 492997;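 active means thallium signal drop beyond 5 SD of the untreated control mean, on both duplicate plates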;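 further: plate controls were buffer only IC0 wells for no effect and SID17386958 at its maximal inhibitory level for full effect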
* marks the source's active call; other numbers are inactive results; i = inactive; / = no result given. This is a sample that favours compounds with a hit; in the whole collection about 4.1% have one here.

SMILES	KCNQ1 pot	KCNQ1 inh	KCC2 mod	hERG rescue	KCNK3 block	KCNK9 block	KCNK9 block conf	Kir2-1 spec	KCNK9 uninduced
Cn1c(C(=O)NCCN2CCOCC2)cc2c(=O)n(C)c3ccccc3c21	i	i	/	-8	i	i	/	/	/
N#Cc1ccccc1S(=O)(=O)N1CCN(C(=O)CCNS(=O)(=O)c2ccc(Cl)cc2)CC1	/	/	/	/	i	/	/	/	/
CS(=O)(=O)Nc1ccc(C2=NN(S(=O)(=O)c3ccc(F)cc3)C(c3ccco3)C2)cc1 (stereo not drawn)	i	i	-0.4	-13	i	-10*	38%*	i	i
O=C(N/N=C/c1cccc(F)c1)c1ccc(Cl)cc1	i	i	-0.04	-6	i	i	/	/	/
COc1ccc(OC)c(C(=O)NC(CC(N)=O)c2ccc(N3CCC(Cc4ccccc4)CC3)c([N+](=O)[O-])c2)c1 (stereo not drawn)	i	i	/	-16	i	-11*	55%*	i	i
CC1(C)Oc2ccc3ccc(=O)oc3c2/C(=C/NC2CCCCC2)C1=O	i	8*	-0.2	-8	i	-11*	35%*	i	34%*
FCCCOc1ccc(/C=N/OCc2ccc(Cl)cc2Cl)cc1	i	i	/	-3	i	i	i	i	i
CCOC(=O)c1c(C)[nH]c(N=Nc2ccccc2C)c1C	i	i	0.18	-7	i	-9.4*	52%*	i	i
O=C(COC(=O)c1c2c(nc3ccccc13)CCN(Cc1ccccc1)C2)Nc1c(F)cccc1F	i	i	0.057	-7	i	-8.3*	i	i	i
CCOc1ccccc1CNC(=O)CCc1cn(CC)c2ccccc12	i	i	/	-6	i	i	i	i	i
CCOc1ccc(S(=O)(=O)NCCC(=O)NCCOc2ccccc2OC)cc1	i	i	/	-2	i	i	/	/	/
COc1ccc(C(=O)C2CCCN(C(=O)/C=C/c3ccccn3)C2)c(C)c1 (stereo not drawn)	i	i	-1.4	-7	i	i	i	i	i
O=C(NCC1CCCO1)c1cc([N+](=O)[O-])ccc1N1CCC(Cc2ccccc2)CC1 (stereo not drawn)	/	/	/	/	i	/	/	/	/
COCCN(CCOc1cc(C)cc(C)c1)Cc1ccc(Cl)cc1	i	i	/	-9	i	i	i	i	i
CCOc1ccc(S(=O)(=O)NCc2ccncc2)cc1	i	i	/	-8	i	i	/	/	/
O=C(Oc1cccc(C(=S)N2CCOCC2)c1)c1ccccc1	i	i	/	-3	i	i	/	/	/
COc1cc(C)ccc1OCc1cc(C(=O)N2CCC(c3ccc(F)cc3)C2)no1 (stereo not drawn)	i	i	/	-8	i	i	i	i	i
O=C(Nc1ccc(Cl)cc1F)C1CC(=O)N(Cc2ccco2)C1 (stereo not drawn)	/	/	/	/	i	/	/	/	/
COc1cc(/C=C2/NC(=O)N(CC(=O)Nc3ccc(C)cc3)C2=O)ccc1Oc1ccc([N+](=O)[O-])cn1	i	i	1	-13	i	i	/	/	/
COc1cc(/C=C2\SC(=S)N(CCC(=O)Nc3ccccn3)C2=O)cc(OC)c1OC	i	i	/	-12	i	-8.3*	i	i	i
COc1ccc(Br)cc1C(=O)Nc1cccc(-c2nnc(-c3ccco3)o2)c1	i	i	-0.59	-4	i	-12*	60%*	i	i
CCCOc1ccc(-c2c(=O)n(OCc3ccc([N+](=O)[O-])cc3)c3ccccc3[n+]2[O-])cc1	i	i	-0.98	-4	i	-11*	50%*	i	34%*
CCOc1ncccc1C(=O)OC(C)C(=O)Nc1ccc(Cl)cn1 (stereo not drawn)	/	/	/	/	i	/	/	/	/
Cc1ccccc1OCC(=O)OCC(=O)NC1CCCCCC1	/	/	/	/	i	/	/	/	/
CN(C)CC/C=C1\c2ccccc2Sc2cc(F)c(Cl)cc21	i	i	/	-18	i	i	i	49%*	i
SMILES	KCNQ1 pot	KCNQ1 inh	KCC2 mod	hERG rescue	KCNK3 block	KCNK9 block	KCNK9 block conf	Kir2-1 spec	KCNK9 uninduced
C[C@@H]1CN([C@@H](C)CO)C(=O)c2cccc(NC(=O)c3nc4ccccc4s3)c2O[C@@H]1CN(C)CC1CC1	/	/	/	/	i	/	/	/	/
O=C(OCc1ccccc1Cl)c1cccnc1Cl	i	i	0.11	-10	i	i	/	/	/
Cc1ccc(NC(=O)Cn2c(=O)c3cccn3c3ccccc32)c(Cl)c1	i	i	/	-6	i	i	/	/	/
CC[C@@H]1CC=C[C@H]2[C@H]1C(=O)N(Cc1ccccc1)[C@H]2c1ccc(C(F)(F)F)cc1	i	i	0.31	-13	i	-8.5*	50%*	i	48%*
O=C(CCCOc1ccc(Cl)cc1Cl)N1CCc2ccccc2C1	i	i	-0.035	-1	i	i	i	i	i
O=C1CC(=O)N(CCc2ccccc2)C(=O)N1CCc1ccccc1	i	i	-1.8	-12	i	i	i	i	i
CC1CCCC(C)N1C(=O)COC(=O)c1cc(Br)ccc1Cl (stereo not drawn)	i	i	-0.00094	-5	i	i	i	i	i
Cc1ccc(CN2CCN(/N=C/C(Br)=C\c3ccccc3)CC2)cc1	16*	i	-0.83	2	i	i	i	i	i
CCc1nnc(NS(=O)(=O)c2ccc(NC(=O)c3ccc(Cl)cc3)cc2)s1	i	i	-0.19	-10	i	i	/	/	/
CCCCCCC[C@@H](C/C=C/CCC(=O)N(C)C/C(=C/Cl)C/C(=C\C(=O)N1C[C@H](O)CC1=O)OC)OC	/	/	/	/	i	/	/	/	/
CCN1C(=O)[C@H]2[C@@H](c3ccc(-c4cccc(Cl)c4)c(OC)c3)N[C@@](CC(C)C)(C(=O)OC)[C@H]2C1=O	i	i	/	-9	i	-9.9*	44%*	i	44%*
Cc1ccc(C(=O)NC(=S)Nc2cccc(NC(=O)c3ccccc3)c2)cc1[N+](=O)[O-]	i	i	1.4	-10	i	i	/	/	/
COC(=O)NNC(=O)COc1ccccc1C	i	i	-0.037	-7	i	i	/	/	/
CN1CCN(CCCNCc2cn(CCC#N)c3ccccc23)CC1	i	i	/	-7	i	i	/	/	/
